# Results reported in PubChem BioAssay.
# Active and inactive are the calls of the source.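 Rule for the calls, unless noted: active = visually confirmed hit in the image check and inhibition above 20%; inconclusive = visually confirmed hit but inhibition not above 20%; inactive = no visual hit in the image check.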
# Assays:
# [1] = inhibitors of TNFa-induced NFkB p65 translocation, primary screen, imaging, HUVEC, MLSMR starter and 10KST1 sets (AID 438;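 active = inhibition above 20% together with a positive visual image hit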;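 note: compound added about 3h40 before a 20 min TNFalpha stimulation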;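 for inhibition: signal is the nuclear over cytoplasmic p65 intensity ratio per well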); conditions: HUVEC TNFa-induced p65 nuclear translocation; cell count: measured here: nuclei count (cytotoxicity indicator), at 2.08 µM; inhibition: at 2 µM, stronger effect = higher value, 0% TNFa-plus-vehicle, 100% no-TNFa wells
# [2] = reduction of polyQ htt aggregates in cells – imaging, exon1htt(103Q)mCFP cells, high-content imaging, primary screen (AID 483;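 active = visual image review flags a hit and inhibition of aggregation exceeds 20%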;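 note: compound exposure lasted 3 days before fixation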;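 for nuclei count: percent of the per-plate median nuclei count of sample wells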); conditions: exon1htt(103Q)mCFP cell line, aggregate imaging, at 2 µM; inhibition of aggregation: stronger effect = higher value; nuclei count: measured here: cell count, toxicity
# [3] = endothelial E-selectin expression blockers – imaging, HUVEC, immunofluorescence, MLSMR starter and 10KST1 sets, primary screen (AID 487); conditions: HUVEC TNFalpha-induced E-selectin immunofluorescence imaging, at 2 µM; inhibition: stronger effect = higher value; nuclei count: measured here: cell number, toxicity;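 for inhibition: signal is fraction of cell area covered by stained E-selectin grains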;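 for nuclei count: 100% = median nuclei count of all wells on the same plate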
# [4] = biological target: Voltage-gated potassium channel subunit beta-2 (Rattus norvegicus) (UniProt P62483); assay: inhibitors of rat Kvbeta2 reductase activity – biochemical, NADPH fluorescence, primary screen (AID 622;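 active = fluorescence slope higher than the sample average by over 3 SD, cut at about -0.22 in these data, passing the limit was not always enough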;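 note: slope of raw intensity against log time taken from 70 to 1610 s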); conditions: recombinant KvBeta, 4-cyanobenzaldehyde reduction, at 10 µM, stronger effect = higher value
# [5] = biological target: Voltage-gated potassium channel subunit beta-2 (Rattus norvegicus) (UniProt P62483); assay: enhancers of rat Kvbeta2 NADPH turnover – biochemical, NADPH fluorescence, primary screen (AID 623;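 active = NADPH fluorescence slope more negative than the mean of all samples by about 3 SD, 99.7% confidence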;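 note: fluorescence intensity change per second fitted from 20 to 320 s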); conditions: Recombinant KvBeta, NADPH fluorescence decrease slope, 10 min; at 10 µM; stronger effect = lower value
# [6] = biological target: Muscarinic acetylcholine receptor M4 (Homo sapiens) (UniProt P08173); assay: M4-linked GIRK flux change, two-sided – cell-based, HEK293 M4/GIRK, thallium flux, BTC-AM, M4 allosteric agonist project, primary screen (AID 625;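 active = fluorescence slope after compound addition differing from the mean of all tested samples at 99.7% confidence, mostly higher but some lower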;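 note: thallium influx through GIRK channels coupled to M4 in HEK293 cells with BTC-AM dye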); conditions: at 10 µM, actives lie on both sides
# Summary of the method: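 Assay system: HEK293 cells with M4 receptor and GIRK channels / Controls: carbachol and DMSO controls / Schedule: 1 h dye loading, 2 min kinetic read / Technique: kinetic fluorescence with BTC-AM dye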
# [7] = blockers of RIG-like receptor reporter activation – cell-based, Sendai virus stimulus, luciferase, 10K MLSCN set, TLR/RLR signaling modifier project, primary screen (AID 602276;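 active = inhibition at or above 50% at 10 µM; inactive = inhibition below 50%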;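 note: firefly luciferase from ISG56 promoter only with Renilla not read in this screen; 0% = Sendai virus plus DMSO and 100% = medium plus DMSO without virus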); conditions: HEK293 RL24 IRF3 luciferase reporter, at 10 µM, stronger effect = higher value
# [8] = TLR3 IRF3 reporter activation blockers – cell-based, poly I:C stimulus, luciferase, 10K MLSCN set, primary screen (AID 602277;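 active = inhibition of the reporter signal at or above 50%; inactive = inhibition below 50%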); conditions: HEK293-TLR3 RL24 IRF3 luciferase reporter, at 10 µM, stronger effect = higher value
# Voltage-gated potassium channel subunit beta-2 (Rattus norvegicus), sequence (P62483 whole entry, looked up): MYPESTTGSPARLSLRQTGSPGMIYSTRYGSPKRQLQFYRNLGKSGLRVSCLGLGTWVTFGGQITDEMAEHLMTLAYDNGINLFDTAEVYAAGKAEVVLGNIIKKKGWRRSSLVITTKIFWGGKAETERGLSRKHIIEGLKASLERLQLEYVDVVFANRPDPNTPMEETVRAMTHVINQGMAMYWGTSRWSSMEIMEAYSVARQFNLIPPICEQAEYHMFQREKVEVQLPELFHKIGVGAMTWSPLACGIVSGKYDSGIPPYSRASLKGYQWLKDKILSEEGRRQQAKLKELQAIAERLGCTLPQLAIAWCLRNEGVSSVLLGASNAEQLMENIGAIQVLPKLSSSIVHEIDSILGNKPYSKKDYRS
# Muscarinic acetylcholine receptor M4 (Homo sapiens), sequence (P08173 whole entry, looked up): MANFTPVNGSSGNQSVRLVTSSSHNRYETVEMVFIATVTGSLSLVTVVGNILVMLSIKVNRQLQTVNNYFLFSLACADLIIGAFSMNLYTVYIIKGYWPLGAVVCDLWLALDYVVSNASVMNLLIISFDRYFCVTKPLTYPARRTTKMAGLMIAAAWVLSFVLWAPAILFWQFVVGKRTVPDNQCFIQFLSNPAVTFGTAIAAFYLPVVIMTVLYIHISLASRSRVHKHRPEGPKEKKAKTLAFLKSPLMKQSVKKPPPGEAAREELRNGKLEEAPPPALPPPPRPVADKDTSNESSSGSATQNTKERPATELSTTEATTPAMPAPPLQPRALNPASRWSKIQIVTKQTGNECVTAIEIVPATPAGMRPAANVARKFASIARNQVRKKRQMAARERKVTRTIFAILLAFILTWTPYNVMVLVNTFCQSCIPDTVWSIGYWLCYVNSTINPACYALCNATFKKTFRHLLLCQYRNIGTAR
Structure (SMILES),cell count [1],inhibition [1],inhibition of aggregation [2],nuclei count [2] [%],inhibition [3],nuclei count [3] [%],fluorescence slope [4],NADPH fluorescence slope [5],fluorescence slope [6],inhibition [7],inhibition [8]
Cc1occc1C(=O)Nc1ccccc1NC(=O)c1ccoc1C,425,-11.5% (inactive),29.8% (inactive),87.4,40.5% (inactive),90.2,-0.543 (inactive),-3.1e-05 (inactive),0.00485 (inactive),12.7% (inactive),24.7% (inactive)
Cc1ccc(-n2c(=O)[nH]c3c(C(N)=O)nc(CC(C)C)nc32)cc1,297,37.7% (active),9.5% (inactive),92.3,6.3% (inactive),98.1,-0.536 (inactive),-0.000117 (inactive),0.00328 (inactive),-2.4% (inactive),8.27% (inactive)
COc1cc(-c2nnc(SCC(=O)c3cc(C)n(CC4CCCO4)c3C)o2)cc(OC)c1OC (centres undefined),317,2.8% (inactive),23.1% (inactive),94.5,-43.2% (inactive),115,-0.245 (inactive),-3.7e-06 (inactive),0.00647 (inactive),24.8% (inactive),27.1% (inactive)
CCOC(=O)N1CCC(NC(=O)c2ccc3nc(N4CCOCC4)sc3c2)CC1,585,2.2% (inactive),0% (inactive),112,36% (inactive),90.8,-0.591 (inactive),1.8e-05 (inactive),0.00698 (inactive),12.9% (inactive),12.3% (inactive)
O=C(O)CSc1ccc2ccccc2n1,418,3.6% (inactive),1.4% (inactive),106,15.7% (inactive),102,-0.525 (inactive),-3.7e-05 (inactive),0.00444 (inactive),19% (inactive),23.8% (inactive)
Cc1csc(NC(=O)c2cccc(S(=O)(=O)N3CCCCC3)c2)n1,352,7.4% (inactive),-9.9% (inactive),96.8,-30.5% (inactive),109,-0.587 (inactive),-3e-05 (inactive),0.00964 (inactive),-5.34% (inactive),16.9% (inactive)
CCN(CC)S(=O)(=O)c1ccc2oc(C(=O)O)c(C)c2c1,335,12.8% (inactive),39.6% (inactive),85.6,-89.3% (inactive),104,-0.473 (inactive),0.000115 (inactive),0.00522 (inactive),5.96% (inactive),11.9% (inactive)
Cc1ccc(-c2csc3nnc(SCC(=O)NCc4ccco4)n23)cc1,656,5.2% (inactive),-2.5% (inactive),101,-76.9% (inactive),94.1,-0.556 (inactive),-2.1e-05 (inactive),0.00536 (inactive),17.2% (inactive),19.3% (inactive)
O=c1c2ccccc2c(C=Nc2ccc(Cl)cn2)c(O)n1-c1cc(Cl)ccc1N1CCOCC1,164,14.4% (inactive),-6.2% (inactive),83.8,-0.8% (inactive),90.3,-0.551 (inactive),-6e-05 (inactive),0.00995 (inactive),7.35% (inactive),-5.13% (inactive)
CCOC(=O)c1sc2nc(C)cc(C)c2c1N,443,8.7% (inactive),-13.6% (inactive),111,-26% (inactive),127,-0.105 (inactive),-1.9e-05 (inactive),0.00463 (inactive),-33.2% (inactive),-45.5% (inactive)
CN(C)S(=O)(=O)n1cnc(-c2ccccc2)c1-c1ccccc1,382,2.8% (inactive),10.1% (inactive),100,-26.1% (inactive),107,-0.497 (inactive),-9.7e-06 (inactive),0.00475 (inactive),11.2% (inactive),20.5% (inactive)
Cc1cc(NS(=O)(=O)c2ccccc2)n(-c2ccccc2)n1,395,10.8% (inactive),-18.2% (inactive),94.7,-59.1% (inactive),106,-0.544 (inactive),-4.8e-05 (inactive),0.00508 (inactive),-0.656% (inactive),28% (inactive)
O=C(O)COc1ccc2occ(C(=O)c3ccccc3)c2c1,232,-4.4% (inactive),24.2% (inactive),94.5,-56.2% (inactive),104,-0.592 (inactive),-4.3e-05 (inactive),0.00364 (inactive),10.3% (inactive),4.56% (inactive)
NC(=O)c1c(NC(=O)CSc2nnc(-c3ccco3)n2-c2ccccc2)sc2c1CCC2,577,-15.4% (inactive),-3.6% (inactive),115,50.4% (inactive),132,-0.525 (inactive),0.00013 (inactive),0.00489 (inactive),30.1% (inactive),32.9% (inactive)
